Results from different studies.
Protocols differ between the studies behind these lines.
Target: Serine/threonine-protein kinase NIM1 (NIM1K, Homo sapiens, UniProt Q8IY84)

SMILES	read-out	technique	tested at	remaining binding [%]
COc1cnc(Nc2cccc(S(N)(=O)=O)c2)nc1N1CCN(c2ccccc2)CC1	binding	competition with immobilised ligand	1 µM	71
c1cncc(-c2cccc(Nc3nccc(NC4CCCCC4)n3)c2)c1	binding	competition with immobilised ligand	10 µM	88
CS(=O)(=O)c1cc(C2(NC(=O)c3cncc4c3cnn4-c3ccc(F)cc3)CC2)ccn1	cell-free assay	competition with immobilised ligand	1 µM	56
CN(CCCC(F)(F)F)c1nccc(-c2cnn3ncccc23)n1	binding	–	1 µM	100
O=C(c1ccc(Nc2ncc(Cl)c(-c3ccc(Cl)s3)n2)cc1)N1CCC(N2CCCC2)CC1	binding	competition with immobilised ligand	1 µM	6.3
CN(C)c1nccc(-c2cnc3ncccn23)n1	binding	–	1 µM	67
Cc1cc(-n2nc(Cc3cc(F)cc(C(F)(F)F)c3)nc2C)ccc1C(N)=O	cell-free assay	competition with immobilised ligand	1 µM	100
CN(C)c1nccc(-c2cnn3ncccc23)n1	binding	–	1 µM	52
O=C(NCC1CCOCC1)c1n[nH]cc1NC(=O)c1c(F)cccc1F	binding	competition with immobilised ligand	1 µM	97
CCN1CCN(Cc2ccc(C(=O)Nc3ccc(C)c(Oc4ccc5c(c4)CC(=O)N5)c3)cc2C(F)(F)F)CC1	binding	competition with immobilised ligand	1 µM	100
C[C@@H]1CN(c2cc(-c3nn(C)c4ccc(OC5(C)CC5)cc34)ncn2)C[C@H](C)O1	cell-free assay	competition with immobilised ligand	1 µM	74
FC(F)(F)Oc1cccc(-c2cnc3ccc(-c4ccncc4)nn23)c1	cell-free assay	competition with immobilised ligand	5 µM	87
C[C@@H](c1ccc(-n2cnc3c(N)ncnc32)cc1)N1CCc2nn(C)c(Cc3ccccc3)c2C1=O	binding	competition with immobilised ligand	0.1 µM	67
COc1cccc(CNC(=O)c2nc3scc(COCc4ccc(C(=O)O)cc4)c3c(=O)[nH]2)c1	cell-free assay	competition with immobilised ligand	1 µM	100
Cc1cnn2ncc(-c3ccnc(N(C)C)n3)c2c1	binding	–	1 µM	92
COc1ccc2c(c1)O[C@H](c1ccc(OC)c(OC)c1)C[C@@H]2NC(=O)C1(c2ccc3c(c2)OC(F)(F)O3)CC1	cell-free assay	competition with immobilised ligand	1 µM	84
C[C@H]1CCN(c2nccc(-c3cnn4ncccc34)n2)C1	binding	–	1 µM	82
CC(=O)C1=C(C)N(c2cccc(C(F)(F)F)c2)C(=O)N[C@@H]1c1ccc(C#N)nc1	cell-free assay	competition with immobilised ligand	1 µM	83.5
CC1CCCN1c1nccc(-c2cnn3ncccc23)n1 (stereo not shown)	binding	–	1 µM	95
O=C(c1ccc(Nc2nccc(-c3cc4ccccc4s3)n2)cc1)N1CCC(N2CCCC2)CC1	binding	competition with immobilised ligand	1 µM	80
F[C@@H]1CCN(c2nccc(-c3cnn4ncccc34)n2)C1	binding	–	1 µM	100
O=C(NCCCN1CCOCC1)c1ccc(Nc2nccc(-c3cc4ccccc4s3)n2)cc1	binding	competition with immobilised ligand	1 µM	86
